A selection: hits, their analogues and other compounds. The true share with any hit is near 3.8%.
Beta cell apopt = blocks beta cell apoptosis; 0.8% of 300,000 active; protection from apoptosis, % (concentration not given with the values); INS-1E cytokine-induced death, ATP luminescence, 48 h; percent of positive-control rescue, neutral wells zero;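 active means Every replicate reaches about 75%, or at least half do and their mean reaches it too, limit read from the data; inconclusive means At least half of replicates reach the limit but their mean does not; inactive means Under half of replicates reach the limit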;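 further: higher means more ATP so stronger rescue from cytokine killing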
CSC inhib = cancer stem cell inhibition. cancer stem cell-like cells viability, luminescence. inhibition, % at 7.5 µM. 1.1% of 300,000 active. AID 2717; in the data active means inhibition above about 75%; inconclusive means no clear call, values can overlap the other calls; tested in HMLE shEcad cells
TMEM16A inh = inhibitors of mouse TMEM16A calcium-activated chloride channel | Q8BHY3 | HEK293 TMEM16A/YFP iodide influx fluorescence, ionomycin | normalized B-score (activity score, 25-100; higher = stronger inhibition) at 10 µM | 1.2% of 310,000 active;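 active means ratio plate-corrected score three or more library SD toward inhibition, starting fluorescence score within five deviations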;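 further: score derived from kinetic fluorescence span divided by baseline fluorescence per well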
MC4R ag barr = human MC4R agonism via beta-arrestin; U2OS MC4R beta-arrestin complementation, luminescence; percent of melanotan II response, DMSO zero; activation, % at 8.9 µM; 0.98% of 360,000 active; AID 540308;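 active means activation above a per-plate cutoff, the mean activation of sample wells on that plate plus 3 SD, cut at about 8% in these data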
MC4R antag cAMP = human MC4R antagonism in cAMP assay. P32245. MC4R-expressing cells, MTII-stimulated cAMP, LANCE TR-FRET. inhibition, % at 6.5 µM. 0.48% of 360,000 active;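 active means inhibition above its plate's cutoff, the mean of tested wells on that plate plus 3 SD, cut at about 29% in these data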
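Test system: U2OS cells stably expressing human melanocortin 4 receptor (MC4R); also added: Melanotan II challenge; compound: 6.5 µM single dose; timing: 30-min compound preincubation, 1-h Melanotan II challenge, 1-h detection, room temperature; signal: Eu-cAMP/anti-cAMP TR-FRET, emission 671 nm; repeats: one well per compound, no replicates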
ANO1 activ = activates or potentiates the mouse TMEM16A chloride channel; HEK293 TMEM16A/YFP-H148Q/I152L, iodide quench fluorescence; active compounds read low; Q8BHY3; 0.3% of 340,000 active; B-score at 10 µM;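 active means fluorescence-ratio B-score plate-corrected deviation score at least 3 library SD below zero, with starting fluorescence score within 5 deviations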;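 further: channel opened by trigger with iodide after compound preincubation; score built on the fluorescence ratio of max minus min over baseline; more negative score means more quench and so TMEM16A activation or potentiation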
U2OS cAMP counter = U2OS forskolin cAMP inhibition counter-screen. 26% of 1,600 active. parental U2OS, LANCE TR-FRET. inhibition, % at 6.5 µM. shares compounds with MC4R antag cAMP;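 active means mean inhibition over triplicates above the low-control well mean plus 3 SD, set per campaign, cut at about 13% in these data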;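 further: signal is single emission at 671 nm which falls as cellular cAMP rises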
MC4R cAMP antag = human MC4R cAMP antagonism confirmation; shares compounds with MC4R antag cAMP; MC4R-expressing cells, MTII-stimulated cAMP, TR-FRET; AID 602195; 27% of 1,600 active; inhibition, % at 6.5 µM; in the data active means inhibition above about 29%
Numbers stand for hits; - = inactive; ? = inconclusive; . = no result shown; + = active, no number.

SMILES	Beta cell apopt	CSC inhib	TMEM16A inh	MC4R ag barr	MC4R antag cAMP	ANO1 activ	U2OS cAMP counter	MC4R cAMP antag
Nc1nc(N)nc(-c2cc(O)ccc2O)n1	-	-	.	-	-	-	.	.
Cn1ncc2c(Nc3ccc(O)cc3)nc(Cl)nc21	-	-	-	-	-	-	.	.
CCC(C(=O)O)n1nnc(-c2ccc(OCc3ccccc3)c(OC)c2)n1 (stereo unspecified)	-	-	-	.	.	.	.	.
Cc1c(N=Cc2cccnc2)c(=O)n(-c2ccccc2)n1C	-	-	-	-	-	-	.	.
O=C(CN(Cc1ccc(Cl)cc1)C(=O)CNS(=O)(=O)c1ccccc1)NCC1CCCO1 (stereo unspecified)	-	-	-	-	31.0	-	-	-
CCOC(=O)c1ccc(N2C(=O)C(O)=C(C(C)=O)C2c2ccc([N+](=O)[O-])cc2)cc1 (stereo unspecified)	-	-	-	-	-	-	.	.
CCC(=O)N(C)C[C@@H]1Oc2ncc(Br)cc2C(=O)N([C@@H](C)CO)C[C@H]1C	.	.	.	-	-	.	.	.
CCn1c(C(=O)O)c(CC(=O)Nc2ccc(Br)cc2C)c2ccccc21	-	-	-	-	29	-	-	-
Cc1ccc(S(=O)(=O)NC(=O)C2(C)CCN2C(=O)COc2ccc(Cl)cc2)nc1 (stereo unspecified)	.	.	.	-	-	.	.	.
CCCc1nnc(NC(=O)c2nc(S(=O)(=O)Cc3cccc(C)c3)ncc2Cl)s1	-	108	-	-	38	-	25	47
CCn1c(CO)nc2c1c(=O)[nH]c(=O)n2Cc1ccccc1	-	-	-	-	31	-	-	-
CC(OC(=O)Cn1cnc2c1c(=O)n(C)c(=O)n2C)C(=O)NC(C)c1ccc(Cl)cc1Cl (stereo unspecified)	-	-	-	-	35.7	-	-	-
Cn1nc(C(C)(C)C)cc1C(=O)N1CCC(C)(C(=O)NS(=O)(=O)C2CC2)C1 (stereo unspecified)	.	.	.	-	-	.	.	.
Cc1cnc(C(=O)OCc2nc3ccsc3c(=O)[nH]2)cn1	-	.	.	-	-	-	.	.
Cc1ccccc1COc1cccc(/C=N/NC(=O)c2nnn(-c3nonc3N)c2C)c1	-	-	-	-	32	-	-	-
CC1(C)C(=O)Nc2ccccc2N1C(=O)COC(=O)Cc1ccccc1F	-	-	.	-	-	-	.	.
COc1ccc(-c2onc(C)c2-c2cscn2)c(O)c1	-	-	-	-	-	-	.	.
CC1(C)CC[C@]2(C(=O)O)CC[C@]3(C)C(=CC[C@@H]4[C@@]5(C)CC[C@H](O[C@@H]6O[C@H](C(=O)O)[C@@H](O)[C@H](O[C@@H]7OC[C@H](O)[C@H](O)[C@H]7O)[C@H]6O)C(C)(C)[C@@H]5CC[C@]43C)[C@@H]2C1	109	99	.	-	111	-17	36	-
Cc1cc(Br)c2nc3c(c(C(=O)O)c2c1)CCCCC3	-	-	-	-	+	-	+	.
O=[N+]([O-])c1ccc(N2CCNCC2)cc1Sc1nc2ccccc2[nH]1	-	-	-	-	-	-	.	.
O=C(/C=C/c1ccc(Cl)cc1)c1ccc([N+](=O)[O-])o1	115	?	-	-	40	-	-	-
O=S(=O)([O-])CCC[N+]1(CC#Cc2ccccc2)CCCCC1	-	-	-	-	35	-	-	-
C=C(C)CNC(=S)N/N=C/c1ccc([N+](=O)[O-])cc1	.	-	-	-	30	-	-	-
COc1ccc(-c2cc(=Nc3c(C)n(C)n(-c4ccccc4)c3=O)c3ccccc3o2)cc1	-	-	-	-	-	-	.	.
CC(=O)Oc1c(C(C)C)cc(N(C(C)=O)c2ccccc2)cc1C(C)C	-	-	-	-	33	-	-	-
SMILES	Beta cell apopt	CSC inhib	TMEM16A inh	MC4R ag barr	MC4R antag cAMP	ANO1 activ	U2OS cAMP counter	MC4R cAMP antag
COc1ccc(OC)c2[nH]c(=O)c(CCNC(=O)C(=O)c3c(C)[nH]c4ccccc34)cc12	-	-	-	-	31	-	-	-
CCc1cc(C(=O)NCC2CCCO2)sc1C (stereo unspecified)	-	-	-	-	-	-	.	.
COc1ccc(C(=O)/C(=C\c2ccco2)N2C=CC=CC2=C(C#N)C#N)cc1	94	-	-	-	33	-	-	36
O=C(c1nn2c(C(F)(F)F)cc(-c3ccccc3)nc2c1Cl)N1CCN2CCCC2C1 (stereo unspecified)	.	.	.	-	-	-	.	.
S=c1[nH]nc(-c2ccccn2)n1/N=C/c1ccc(-c2ccccc2Br)o1	.	.	.	-	94.4	-	58.2	125.7
Cc1cc(C(=O)CCl)c(C)n1CCc1ccc(F)cc1	-	-	-	-	31	-	-	33
COc1ccccc1CNC(=O)C(C)Sc1ccsc1[N+](=O)[O-] (stereo unspecified)	-	-	-	-	30	-	-	-
CC(C)(C)C(=O)COC(=O)CNC(=O)c1ccc(Oc2ccccc2)cc1	-	-	-	-	28.6	-	-	-
CN(c1ccc(OCC(=O)Nc2nc3ccccc3s2)cc1)S(=O)(=O)c1ccccc1	-	-	-	-	-	-	.	.
CCCOc1ccc(-c2c(C(=O)N/N=C/c3ccccc3)nnn2-c2nonc2N)cc1	-	-	-	-	30	-	-	-
COc1ccc(CCCNC(=O)C2Cc3c(-c4cccc(C(C)=O)c4)ccnc3O2)cc1 (stereo unspecified)	.	.	.	-	-	.	.	.
CN(C)S(=O)(=O)c1cccc(COc2ccccc2C(=O)Nc2ccccc2)c1	-	-	-	-	-	-	.	.
CCOC(=O)c1c(NC(=O)CCC(=O)O)sc2c1CC(C)(C)OC2	-	-	-	-	33	-	-	-
CCOc1ccc(CCNC(=O)CCS(=O)(=O)c2ccc(Br)cc2)cc1OCC	-	-	-	-	28.8	-	-	-
N#CC(C#N)=C1C=CC=CN1/C(=C\c1ccco1)C(=O)c1ccccc1	?	-	-	-	38	-	14	-
CN(C)S(=O)(=O)c1cccc(NC(=O)c2cc(=O)[nH]c3ccccc23)c1	-	-	-	-	-	-	.	.
Cc1nc2ccccc2c(=O)n1-c1ccc(F)c(NS(=O)(=O)c2ccccc2F)c1	-	.	-	-	-	-	.	.
CCOC(=O)c1c(NC(=O)COC(=O)CCNS(=O)(=O)c2ccccc2)sc(C(=O)NC)c1C	.	.	.	-	31.2	-	-	-
Cc1cc(=O)[nH]c(SCC(=O)NC2CCCCCC2)n1	-	-	.	-	-	-	.	.
Cc1ccc2c(c1)c1c3n2CCN(C(=O)CCl)C3CCC1 (stereo unspecified)	-	-	-	-	38.4	-	-	29.0

Assay outcomes (PubChem BioAssay)
